{"data": "Experimental data collected from several papers", "organism": "Plasmodium falciparum", "effect on": "parasite growth", "method": "SYBR Green"}
{"Structure (SMILES)": "CC(C)C[C@H](NC(=O)[C@H](Cc1ccccc1)NC(=O)c1cnccn1)B(O)O", "test system": "DD2", "conditions": "blood stage", "endpoint": "EC50", "result": "41 nM"}
{"Structure (SMILES)": "C[N+]1=C2C=C(NCCc3ccc(O)cc3)C(=O)c3[nH]cc(c32)CC1", "test system": "W2", "conditions": "blood stage", "endpoint": "IC50", "result": "32.3 nM"}
{"Structure (SMILES)": "CCCCCCNCC(O)c1cc(Cl)cc2c1-c1ccc(Cl)cc1C2 (racemic)", "test system": "W2", "conditions": "48 h, drug-resistant strain, blood stage", "endpoint": "IC50", "result": "6 nM"}
{"Structure (SMILES)": "COCC(=O)N1CCC[C@H](C(=O)NCc2nc(-c3ccc(C#N)cc3)cs2)C1", "test system": "DD2", "conditions": "blood stage", "endpoint": "EC50", "result": "18 nM"}
{"Structure (SMILES)": "CCCCCNC[C@@H](O)c1cc(Cl)cc2c1-c1ccc(Cl)cc1C2", "test system": "W2", "conditions": "48 h, drug-resistant strain, blood stage", "endpoint": "IC50", "result": "8.6 nM"}
{"Structure (SMILES)": "CC(O)(CS(=O)(=O)c1ccc(F)cc1)C(=O)Nc1ccc(C#N)c(C(F)(F)F)c1 (stereo not drawn)", "test system": "DD2", "conditions": "48 h, drug-resistant strain, blood stage", "endpoint": "IC50", "result": "> 10000 nM"}
{"Structure (SMILES)": "COCC(=O)N1CCC[C@H](C(=O)NCc2nc(-c3ccccc3)cs2)C1", "test system": "DD2", "conditions": "blood stage", "endpoint": "EC50", "result": "69 nM"}
{"Structure (SMILES)": "O=Cc1cn(Cc2cn(-c3ccnc4cc(Cl)ccc34)nn2)c2ccccc12", "test system": "3D7", "conditions": "5 µM, blood stage", "endpoint": "inhibition", "result": "-4.99%"}
{"Structure (SMILES)": "O=C1C=C2NCCc3c[nH]c(c32)C1=O", "test system": "3D7", "conditions": "blood stage", "endpoint": "IC50", "result": "29600 nM"}
{"Structure (SMILES)": "CCCCCCCNCC(O)c1cc(Cl)cc2c1-c1ccc(Cl)cc1C2 (racemic)", "test system": "W2", "conditions": "48 h, drug-resistant strain, blood stage", "endpoint": "IC50", "result": "18.6 nM"}
{"Structure (SMILES)": "CCN(CC)CCCC(C)Nc1ccnc2cc(Cl)ccc12 (stereo not drawn)", "test system": "DD2", "conditions": "96 h, drug-resistant strain, blood stage", "endpoint": "IC50", "result": "75 nM"}
{"Structure (SMILES)": "Cn1cc2c3c1C(=O)C(N)=CC3=NCC2", "test system": "DD2", "conditions": "blood stage", "endpoint": "IC50", "result": "3550 nM"}
{"Structure (SMILES)": "O[C@H](CN1CCN(C(c2ccccc2)c2ccccc2)CC1)c1cc(Cl)cc2c1-c1ccc(Cl)cc1C2", "test system": "W2", "conditions": "48 h, drug-resistant strain, blood stage", "endpoint": "IC50", "result": "70.2 nM"}
{"Structure (SMILES)": "C[N+]1=C2C=C(N)C(=O)c3[nH]cc(c32)CC1", "test system": "3D7", "conditions": "blood stage", "endpoint": "IC50", "result": "196 nM"}
{"Structure (SMILES)": "O[C@@H](CNCCN1CCN(C(c2ccccc2)c2ccccc2)CC1)c1cc(Cl)cc2c1-c1ccc(Cl)cc1C2", "test system": "W2", "conditions": "48 h, drug-resistant strain, blood stage", "endpoint": "IC50", "result": "13 nM"}
{"Structure (SMILES)": "Cn1cc2c3c1C(=O)C(NCCc1ccc(O)cc1)=CC3=NCC2", "test system": "3D7", "conditions": "blood stage", "endpoint": "IC50", "result": "3310 nM"}
{"Structure (SMILES)": "C[C@@H]1CC[C@H]2[C@@H](C)C(=O)O[C@@H]3O[C@@]4(C)CC[C@@H]1[C@]32OO4", "conditions": "72 h", "endpoint": "EC50", "result": "14 nM"}
{"Structure (SMILES)": "C[C@@H]1CC[C@H]2[C@@H](C)C(=O)O[C@@H]3O[C@@]4(C)CC[C@@H]1[C@]32OO4", "test system": "DD2", "conditions": "drug-resistant strain, blood stage", "endpoint": "IC50", "result": "76 nM"}
{"Structure (SMILES)": "CCOCC(=O)N1CCC[C@H](C(=O)NCc2nc(-c3ccc(C#N)cc3)cs2)C1", "test system": "DD2", "conditions": "blood stage", "endpoint": "EC50", "result": "6.2 nM"}
{"Structure (SMILES)": "O[C@H](CN[C@@H](COCC1CC1)Cc1ccccc1)c1cc(Cl)cc2c1-c1ccc(Cl)cc1C2", "test system": "W2", "conditions": "48 h, drug-resistant strain, blood stage", "endpoint": "IC50", "result": "5.4 nM"}
{"Structure (SMILES)": "C[N+]1=C2C=C(N/C=C/c3ccc(O)cc3)C(=O)c3[nH]cc(c32)CC1", "test system": "DD2", "conditions": "blood stage", "endpoint": "IC50", "result": "498 nM"}
